The values that follow come from publication PMC3785103 (Molecular pharmaceutics, 2013).

Where two headings read alike, the source gives them in different places. [ ]: non-standard residue; d: D form. d2Nal = N[C@H](Cc1ccc2ccccc2c1)C(=O)O; Nle = CCCC[C@H](N)C(=O)O

For one data set, the target named is MC1R. To be noted: read-out: Ki for MC1R, cited from earlier work.
Data set [1] has as its target MC5R. To be noted: read-out: Ki for MC5R; unlabeled peptide ligands; cited from earlier work.
A further data set can be described thus: in vivo. Conditions: female, nu/nu, mouse.
In data set [2] the test system is A375/MC1R and A375 xenograft tumors. The experiment in a line: in vivo. Conditions: female, nu/nu, mouse, 5 nmol/kg.
Details of data set [3]: species or system mouse. Conditions: mean±s.d. of 10 simulations.
For data set [4], the system named is MC5R. The experiment in a line: Co-injection of MC5R-selective ligand to block kidney uptake of probe. Format: in vivo, mouse. Conditions: 5 nmol/kg MC1RL-800 co-injected with 1 nmol/kg MC5R-selective ligand, 2 h. The method in brief: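 Female nu/nu mice (6–8 weeks) carried s.c. xenografts: 1 × 10⁶ A375/MC1R cells in the right flank and parental A375 cells in the left. At 500–800 mm³ tumor volume, mice received 5 nmol/kg MC1R ligand–IRDye800CW i.v. (tail vein, in 100 μL sterile saline) co-injected with 1 nmol/kg MC5R-specific ligand. Fluorescence imaging used mean pre-injection tumor signal subtracted from normalized post-injection ROI intensities.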

Take “H-YV[Nle]GH[d2Nal]R[dF]DRFG-NH2 [reference compound]”: the Ki (commonly the dissociation constant of the complex between target and ligand, obtained from inhibition or displacement) at MC1R (unlabeled peptide ligands) is 5.6 nM; at MC5R [1] it was 0.71 nM.
Turning to `CC1(C)C(=CC=C2CCCC(C=CC3=[N+](CCCCS(=O)(=O)[O-])c4ccc(S(=O)(=O)O)cc4C3(C)C)=C2Oc2ccc(S(=O)(=O)O)cc2)N(CCCCCC(=O)NCCN2C(=O)CC(SCCC(=O)NCCCC[C@H](NC(=O)CNC(=O)[C@H](Cc3c[nH]c4ccccc34)NC(=O)[C@H](CCCNC(=N)N)NC(=O)[C@@H](Cc3ccccc3)NC(=O)[C@H](Cc3c[nH]cn3)NC(=O)CCCc3ccccc3)C(N)=O)C2=O)c2ccc(S(=O)(=O)O)cc21` (stereo partly drawn) [MC1RL-800, 4-phenylbutyryl-His-DPhe-Arg-Trp-Gly-Lys(Mpr-IRDye800CW)-NH2], the half-life (usually the time needed for the level to fall by half in the phase considered) in “in vivo” (5 nmol/kg, half-life (clearance) in the tumor) was 1320 min. This compound also showed a half-life in “in vivo” (half-life (clearance) in negative tissue) of 960 min. Moreover, in data set [2], the “half-life (clearance) in the tumor” value is listed as around 22 h. Besides, in data set [3], the “Kki, rate of accumulation of ligand in the kidney specific binding compartment” value is recorded as 1E-2+6.8E-3 (NU.h)^−1; the “Kko, rate of clearance of ligand from kidney back to the bloodstream” value is 0.96 ± 0.14 h⁻¹; the “Kni, rate of accumulation in non-specific tissue” value is given as 1.8 ± 0.2 (NU.h)^−1; the “Kno, rate of clearance from non-specific tissue” value was 2.3 ± 0.6 h⁻¹. For the same compound, in data set [3], the “Kto, rate of clearance from tumor specific binding compartment” value is listed as 26+12 (h)^−1. Also, in data set [3] (fit to 3 nmol/kg ex vivo data), the “Kti, rate of probe accumulation in tumor specific binding compartment” value is recorded as 2.7+1.4 (NU.h)^−1. In addition, the “decrease of A375/MC1R tumor signal” value in the data set with MC5R [4] stood at 28%. At MC1R (NIRF dye conjugates), the Ki is 0.4 ± 0.1 nM.
“4-phenylbutyryl-His-DPhe-Arg-Trp-Gly-Lys(hex-5-ynoyl)-NH2 [unlabeled ligand]”: the Ki at MC1R (unlabeled peptide ligands) is 0.24 nM; on MC5R [1] it was 46 nM.
